From paper PMC7444767 (British Journal of Clinical Pharmacology, 2020)

Legend:
[1] = system: murine models of collagen‐ and collagen antibody–induced arthritis; settings: administered orally once daily (QD); both arthritis models; cited from earlier work
healthy participants = test: Safety assessment; assay type: in vivo, human; settings: for Dizziness / Dysmenorrhoea / Headache / Myalgia / Nausea / Oral herpes / Rash / Tension headache / Throat irritation / Upper respiratory tract infection: all branebrutinib doses
[2] = preclinical studies; cited from earlier work
[3] = biological target: Bruton's tyrosine kinase (BTK) (Homo sapiens, UniProt Q06187); test: BTK occupancy in blood by immunocapture LC–MS/MS; assay type: in vivo; settings: for Time at which BTK occupancy reached steady state: MAD
Sequence of Bruton's tyrosine kinase (BTK) (Q06187 whole entry, the tested form may be a part): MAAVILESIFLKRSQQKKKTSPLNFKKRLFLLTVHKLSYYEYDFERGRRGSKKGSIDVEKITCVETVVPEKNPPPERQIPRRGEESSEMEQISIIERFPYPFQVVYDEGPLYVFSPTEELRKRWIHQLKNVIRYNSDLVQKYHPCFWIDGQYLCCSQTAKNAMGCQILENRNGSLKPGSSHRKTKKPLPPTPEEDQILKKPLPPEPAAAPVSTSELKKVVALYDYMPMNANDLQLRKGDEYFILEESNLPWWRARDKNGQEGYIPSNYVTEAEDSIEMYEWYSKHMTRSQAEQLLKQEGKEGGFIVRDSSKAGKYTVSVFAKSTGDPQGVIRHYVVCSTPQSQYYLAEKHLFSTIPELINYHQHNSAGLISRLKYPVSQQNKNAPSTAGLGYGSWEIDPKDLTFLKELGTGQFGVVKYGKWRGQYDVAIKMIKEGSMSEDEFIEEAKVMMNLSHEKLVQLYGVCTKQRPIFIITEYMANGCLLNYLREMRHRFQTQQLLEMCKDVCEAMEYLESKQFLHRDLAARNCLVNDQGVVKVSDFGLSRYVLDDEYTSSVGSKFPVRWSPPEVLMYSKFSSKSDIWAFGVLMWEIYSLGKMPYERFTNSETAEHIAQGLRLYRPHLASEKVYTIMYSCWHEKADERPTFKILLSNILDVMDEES
How it was run: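 Healthy volunteers in SAD and MAD parts (MAD doses 0.3–10 mg). Whole blood in ACD-A was lysed at once in buffer with protease inhibitor and a Cys481-reactive quencher, shaken 1 h at room temperature, and stored ≤−70°C. Anti-BTK bead immunocapture, on-bead trypsin digest, and LC–MS/MS of drug- or quencher-bound Cys481 peptide (residues 467–487). Occupancy = DB/(DB+QB)×100, and total BTK was also derived.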

[4] = system: peripheral blood B‐cell populations; test: Peripheral blood B-cell subsets; assay type: in vivo, human; settings: MAD part
How it was run: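 Double-blind, placebo-controlled multiple-ascending-dose part in healthy adults aged 18–55 y (BMI 18–32 kg m−2), randomised 3:1 to test compound or placebo. Oral dosing once daily for 14 days at 0.3, 1, 3 or 10 mg, with 14 days of post-dosing follow-up. Peripheral blood B-cell subsets measured and summarised with descriptive statistics.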

[5] = Plasma pharmacokinetics by validated LC–MS/MS; assay type: in vivo, human; settings: for AUC(0-inf) / Cmax / half-life / Tmax / Vd/F: human, plasma; for AUC(0-inf): GM AUCinf; for Cmax: GM Cmax; for Tmax: Median Tmax
BTK = settings: cited from earlier work
EGFR kinases = settings: cited from earlier work
[6] = system: serum immunoglobulin levels; test: Serum immunoglobulins; assay type: in vivo, human; settings: both parts (SAD and MAD)
How it was run: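 Healthy adults aged 18–55 y, randomised 3:1 to test compound or placebo, double-blind. Single-ascending-dose part: one oral dose of 0.3, 1, 3, 10 or 30 mg (n = 6 each; placebo n = 10). Multiple-ascending-dose part: oral dosing daily for 14 days at 0.3–10 mg. Serum immunoglobulins measured in both parts and summarised descriptively.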

[7] = oral, 0.3 mg, JMAD part (day 14), 0.3 mg QD, n = 6
[8] = oral, 0.3 mg, MAD part (day 14), 0.3 mg QD, n = 6
[9] = oral, 1 mg, MAD part (day 14), 1 mg QD, n = 6
[10] = oral, 1 mg, SAD part (day 1), 1 mg, n = 6
[11] = oral, 3 mg, JMAD part (day 14), 3 mg QD, n = 6
[12] = oral, 3 mg, MAD part (day 14), 3 mg QD, n = 6
[13] = oral, 3 mg, SAD part (day 1), 3 mg, n = 6
[14] = oral, 10 mg, JMAD part (day 14), 10 mg QD, n = 6
[15] = oral, 10 mg, MAD part (day 14), 10 mg QD, n = 5
[16] = oral, 10 mg, SAD part (day 1), 10 mg, n = 6
[17] = oral, 30 mg, SAD part (day 1), 30 mg, n = 6

CC#CC(=O)N[C@H]1CCCN(c2c(F)cc(C(N)=O)c3[nH]c(C)c(C)c23)C1 [Branebrutinib]
Doses at which maximal efficacy was observed [1]: ≥ 0.5 mg/kg
Dizziness (healthy participants; JMAD part, n = 18): 0 (0.0) n (%)
Dysmenorrhoea (healthy participants; JMAD part, n = 18): 2 (11.1) n (%)
Headache (healthy participants; JMAD part, n = 18): 1 (5.6) n (%)
Myalgia (healthy participants; JMAD part, n = 18): 0 (0.0) n (%)
Nausea (healthy participants; JMAD part, n = 18): 0 (0.0) n (%)
Oral herpes (healthy participants; JMAD part, n = 18): 0 (0.0) n (%)
Rash (healthy participants; JMAD part, n = 18): 0 (0.0) n (%)
Tension headache (healthy participants; JMAD part, n = 18): 0 (0.0) n (%)
Throat irritation (healthy participants; JMAD part, n = 18): 0 (0.0) n (%)
Upper respiratory tract infection (healthy participants; JMAD part, n = 18): 0 (0.0) n (%)
Serious AE (psychosis) leading to study discontinuation, number (healthy participants; MAD part, 10‐mg cohort, Day 10, considered not related to study drug): 1
Any AE (healthy participants; MAD part, QD 14 days, all branebrutinib doses 0.3-10 mg, n = 24): 17 (70.8) n (%)
Dizziness (healthy participants; MAD part, n = 24): 0 (0.0) n (%)
Dysmenorrhoea (healthy participants; MAD part, n = 24): 0 (0.0) n (%)
Headache (healthy participants; MAD part, n = 24): 8 (33.3) n (%)
Myalgia (healthy participants; MAD part, n = 24): 0 (0.0) n (%)
Nausea (healthy participants; MAD part, n = 24): 2 (8.3) n (%)
Oral herpes (healthy participants; MAD part, n = 24): 3 (12.5) n (%)
Rash (healthy participants; MAD part, n = 24): 0 (0.0) n (%)
Tension headache (healthy participants; MAD part, n = 24): 2 (8.3) n (%)
Throat irritation (healthy participants; MAD part, n = 24): 0 (0.0) n (%)
Upper respiratory tract infection (healthy participants; MAD part, n = 24): 4 (16.7) n (%)
Dizziness (healthy participants; SAD part, n = 30): 3 (10.0) n (%)
Dysmenorrhoea (healthy participants; SAD part, n = 30): 2 (6.7) n (%)
Headache (healthy participants; SAD part, n = 30): 4 (13.3) n (%)
Myalgia (healthy participants; SAD part, n = 30): 2 (6.7) n (%)
Nausea (healthy participants; SAD part, n = 30): 2 (6.7) n (%)
Oral herpes (healthy participants; SAD part, n = 30): 1 (3.3) n (%)
Rash (healthy participants; SAD part, n = 30): 2 (6.7) n (%)
Tension headache (healthy participants; SAD part, n = 30): 0 (0.0) n (%)
Throat irritation (healthy participants; SAD part, n = 30): 2 (6.7) n (%)
Upper respiratory tract infection (healthy participants; SAD part, n = 30): 3 (10.0) n (%)
Any AE (healthy participants; SAD part, single dose, all branebrutinib doses 0.3-30 mg, n = 30): 18 (60.0) n (%)
Dose‐related trend in AEs (healthy participants; across both parts of the trial): no dose‐related trend
Tolerability (healthy participants; single or multiple doses in healthy participants): well tolerated
Brain penetration [2]: < 5 % of plasma concentration
Time at which BTK occupancy reached steady state ([3]; 0.3‐mg dose group): 14 days
Time at which BTK occupancy reached steady state ([3]; 10‐mg dose group): 1 days
Doses projected to be efficacious (BTK occupancy >90% at steady state) ([3]; at steady state, QD): ≥ 1 mg
Effect on peripheral blood B‐cell populations [4]: no obvious effect
GM CLT/F (apparent total body clearance) ([5]; JMAD part (day 14), 0.3 mg QD, n = 5): 94.0 (n = 5) L/hr
GM CLT/F (apparent total body clearance) ([5]; JMAD part (day 14), 3 mg QD, n = 6): 109 (n = 6) L/hr
GM CLT/F (apparent total body clearance) ([5]; JMAD part (day 14), 10 mg QD, n = 6): 72.2 (n = 6) L/hr
GM CLT/F (apparent total body clearance) ([5]; MAD part (day 14), 0.3 mg QD, n = 5): 81.3 (n = 5) L/hr
GM CLT/F (apparent total body clearance) ([5]; MAD part (day 14), 1 mg QD, n = 6): 95.5 (n = 6) L/hr
GM CLT/F (apparent total body clearance) ([5]; MAD part (day 14), 3 mg QD, n = 6): 98.1 (n = 6) L/hr
GM CLT/F (apparent total body clearance) ([5]; MAD part (day 14), 10 mg QD, n = 5): 99.5 (n = 5) L/hr
Accumulation following administration of multiple doses ([5]; MAD, QD 14 days): No accumulation
GM CLT/F (apparent total body clearance) ([5]; SAD part (day 1), 0.3 mg single oral dose, n = 6): 126 L/h
GM CLT/F (apparent total body clearance) ([5]; SAD part (day 1), 1 mg, n = 6): 124 L/h
GM CLT/F (apparent total body clearance) ([5]; SAD part (day 1), 3 mg, n = 6): 122 L/h
GM CLT/F (apparent total body clearance) ([5]; SAD part (day 1), 10 mg, n = 6): 99.6 L/h
GM CLT/F (apparent total body clearance) ([5]; SAD part (day 1), 30 mg, n = 6): 106 L/h
Time to drop to undetectable plasma levels ([5]; after single or multiple doses): ≤ 24 h
AUC(0-inf) ([5]; oral, 0.3 mg, JMAD part (day 14), 0.3 mg QD, n = 5): 3.2 ng·h/mL
AUC(0-inf) ([5]; oral, 0.3 mg, MAD part (day 14), 0.3 mg QD, n = 5): 3.7 ng·h/mL
Cmax [5, 7]: 2 ng/mL
Cmax [5, 8]: 2.2 ng/mL
half-life ([5]; oral, 0.3 mg, Mean t1/2, JMAD part (day 14), 0.3 mg QD, n = 5): 54.6 min
half-life ([5]; oral, 0.3 mg, Mean t1/2, MAD part (day 14), 0.3 mg QD, n = 5): 78 min
Tmax [5, 7]: 30 min
Tmax [5, 8]: 60 min
Vd/F ([5]; oral, 1 mg): 255 L
AUC(0-inf) [5, 9]: 10.5 ng·h/mL
AUC(0-inf) [5, 10]: 8.1 ng·h/mL
Cmax [5, 9]: 5.9 ng/mL
Cmax [5, 10]: 4.6 ng/mL
half-life ([5]; oral, 1 mg, Mean t1/2, MAD part (day 14), 1 mg QD, n = 6): 99.6 min
half-life ([5]; oral, 1 mg, Mean t1/2, SAD part (day 1), 1 mg, n = 6): 95.4 min
Tmax [5, 9]: 30 min
Tmax [5, 10]: 30 min
Vd/F ([5]; oral, 3 mg): 304 L
AUC(0-inf) [5, 11]: 27.4 ng·h/mL
AUC(0-inf) [5, 12]: 30.6 ng·h/mL
AUC(0-inf) [5, 13]: 24.5 ng·h/mL
Cmax [5, 11]: 16.3 ng/mL
Cmax [5, 12]: 17.8 ng/mL
Cmax [5, 13]: 14.2 ng/mL
half-life ([5]; oral, 3 mg, Mean t1/2, JMAD part (day 14), 3 mg QD, n = 6): 90.6 min
half-life ([5]; oral, 3 mg, Mean t1/2, MAD part (day 14), 3 mg QD, n = 6): 98.4 min
half-life ([5]; oral, 3 mg, Mean t1/2, SAD part (day 1), 3 mg, n = 6): 104 min
Tmax [5, 11]: 30 min
Tmax [5, 12]: 30 min
Tmax [5, 13]: 48 min
Vd/F ([5]; oral, 10 mg): 221 L
AUC(0-inf) [5, 14]: 139 ng·h/mL
AUC(0-inf) [5, 15]: 101 ng·h/mL
AUC(0-inf) [5, 16]: 100 ng·h/mL
Cmax [5, 14]: 97.2 ng/mL
Cmax [5, 15]: 60.5 ng/mL
Cmax [5, 16]: 66.6 ng/mL
half-life ([5]; oral, 10 mg, Mean t1/2, JMAD part (day 14), 10 mg QD, n = 6): 102 min
half-life ([5]; oral, 10 mg, Mean t1/2, MAD part (day 14), 10 mg QD, n = 5): 104 min
half-life ([5]; oral, 10 mg, Mean t1/2, SAD part (day 1), 10 mg, n = 6): 93.6 min
Tmax [5, 14]: 30 min
Tmax [5, 15]: 30 min
Tmax [5, 16]: 30 min
Vd/F ([5]; oral, 30 mg): 245 L
AUC(0-inf) [5, 17]: 282 ng·h/mL
Cmax [5, 17]: 179 ng/mL
half-life ([5]; oral, 30 mg, Mean t1/2, SAD part (day 1), 30 mg, n = 6): 97.8 min
Tmax [5, 17]: 30 min
Vd/F ([5]; po, 0.3 mg): 216 L
Trough observed concentrations ([5]; multiple doses, LLOQ 0.100 ng mL^−1): below the LLOQ
Systemic exposure vs dose ([5]; single or multiple doses): dose‐proportional
Selectivity for BTK over 4 related Tec family kinases (BTK): < 5000 fold
Selectivity for BTK over 240 other kinases (BTK): > 5000 fold
Activity against EGFR kinases (EGFR kinases; in vitro assessment): lacks activity
Effect on serum immunoglobulin levels [6]: no obvious effect

C=CC(=O)N1CCC[C@@H](n2nc(-c3ccc(Oc4ccccc4)cc3)c3c(N)ncnc32)C1 [ibrutinib, reference compound]
Inhibition of the EGFR family of kinases (EGFR kinases): potent irreversible inhibitor
